Laboratory results published in ChEMBL document CHEMBL1147132, “Structure-activity relationship studies of gonadotropin-releasing hormone antagonists containing S-aryl/alkyl norcysteines and their oxidized derivatives” (J Med Chem, 2007).
In brackets after ≈: the same amount, converted by molar mass.

Tests used:
[1] = target: T1, Gonadotropin-releasing hormone receptor (Homo sapiens, UniProt P30968); assay: Antagonist activity at human GnRHR expressed in HEK293 cells assessed as inhibition of GnRH-induced luciferase response by reporter gene assay; type: functional, cell-based
T1 sequence (P30968 whole entry): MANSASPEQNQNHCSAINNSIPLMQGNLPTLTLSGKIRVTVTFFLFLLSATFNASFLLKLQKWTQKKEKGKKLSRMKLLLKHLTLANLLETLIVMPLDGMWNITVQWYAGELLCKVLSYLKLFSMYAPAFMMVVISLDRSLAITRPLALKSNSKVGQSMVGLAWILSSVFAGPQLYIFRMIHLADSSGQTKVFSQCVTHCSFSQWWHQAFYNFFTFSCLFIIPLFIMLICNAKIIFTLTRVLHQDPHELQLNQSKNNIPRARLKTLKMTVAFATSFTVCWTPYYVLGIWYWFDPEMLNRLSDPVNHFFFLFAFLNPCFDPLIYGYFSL
Summary of the method: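 HEK293 cells stably expressing cloned human GnRHR and an LH alpha-subunit-promoter luciferase reporter, plated overnight. Compound in 1% DMSO was added 10 min before GnRH (1 nM final), then ≥5 h at 37 °C, 5% CO2, then luminescence. 11 half-log concentrations in duplicate. IC50 from four-parameter logistic fit, reported as geometric mean of ≥2 experiments.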

[2] = Solubility in 5% mannitol; type: physicochemical

| SMILES | IC50 [1] | solubility [2] |
| --- | --- | --- |
| CC(=O)Nc1ccc(C[C@H](NC(=O)[C@H](CO)NC(=O)[C@@H](CCC(N)=O)NC(=O)[C@@H](Cc2ccc(Cl)cc2)NC(=O)[C@@H](Cc2ccc3ccccc3c2)NC(C)=O)C(=O)N[C@H](Cc2ccc(NC(C)=O)cc2)C(=O)N[C@H](C(=O)N[C@@H](CCCCNC(C)C)C(=O)N2CCC[C@H]2C(=O)N[C@H](C)C(N)=O)[S+]([O-])C(C)C)cc1 (stereo partly drawn) | 13 nM (antagonist) | 50 mg/mL (≈ 32.3 mM) |
| CC(=O)Nc1ccc(C[C@H](NC(=O)[C@@H](NC(=O)[C@@H](Cc2cccnc2)NC(=O)[C@@H](Cc2ccc(Cl)cc2)NC(=O)[C@@H](Cc2ccc3ccccc3c2)NC(C)=O)[S+](C)[O-])C(=O)N[C@H](Cc2ccc(NC(C)=O)cc2)C(=O)N[C@@H](CC(C)C)C(=O)N[C@@H](CCCCNC(C)C)C(=O)N2CCC[C@H]2C(=O)N[C@H](C)C(N)=O)cc1 (stereo partly drawn) | 4.6 nM (antagonist) | 50 mg/mL (≈ 31.9 mM) |
| CC(=O)Nc1ccc(C[C@H](NC(=O)[C@H](CO)NC(=O)[C@@H](Cc2cccnc2)NC(=O)[C@@H](Cc2ccc(Cl)cc2)NC(=O)[C@@H](Cc2ccc3ccccc3c2)NC(C)=O)C(=O)N[C@H](Cc2ccc(NC(C)=O)cc2)C(=O)N[C@@H](C(=O)N[C@@H](CCCCNC(C)C)C(=O)N2CCC[C@H]2C(=O)N[C@H](C)C(N)=O)[S+]([O-])C(C)C)cc1 (stereo partly drawn) | 3 nM (antagonist) | 50 mg/mL (≈ 31.9 mM) |
| CC(=O)Nc1ccc(C[C@H](NC(=O)[C@H](CO)NC(=O)[C@@H](CCC(N)=O)NC(=O)[C@@H](Cc2ccc(Cl)cc2)NC(=O)[C@@H](Cc2ccc3ccccc3c2)NC(C)=O)C(=O)N[C@H](Cc2ccc(NC(C)=O)cc2)C(=O)N[C@@H](C(=O)N[C@@H](CCCCNC(C)C)C(=O)N2CCC[C@H]2C(=O)N[C@H](C)C(N)=O)S(=O)(=O)C(C)C)cc1 | 2000 nM (antagonist) | 50 mg/mL (≈ 32 mM) |
| CC(=O)Nc1ccc(C[C@H](NC(=O)[C@H](CO)NC(=O)[C@@H](Cc2cccnc2)NC(=O)[C@@H](Cc2ccc(Cl)cc2)NC(=O)[C@@H](Cc2ccc3ccccc3c2)NC(C)=O)C(=O)N[C@H](Cc2ccc(NC(C)=O)cc2)C(=O)N[C@@H](CC(C)C)C(=O)N[C@@H](CCCCNC(C)C)C(=O)N2CCC[C@H]2C(=O)N[C@@H](C(N)=O)[S+](C)[O-])cc1 (stereo partly drawn) | 0.83 nM (antagonist) | 50 mg/mL (≈ 31.6 mM) |
| CC(=O)Nc1ccc(C[C@H](NC(=O)[C@H](CO)NC(=O)[C@@H](CCC(N)=O)NC(=O)[C@@H](Cc2ccc(Cl)cc2)NC(=O)[C@@H](Cc2ccc3ccccc3c2)NC(C)=O)C(=O)N[C@H](Cc2ccc(NC(C)=O)cc2)C(=O)N[C@H](C(=O)N[C@@H](CCCCNC(C)C)C(=O)N2CCC[C@H]2C(=O)N[C@H](C)C(N)=O)S(=O)(=O)C(C)C)cc1 | 3810 nM (antagonist) | 50 mg/mL (≈ 32 mM) |

Next, values leading:

| IC50 [1] | solubility [2] | SMILES |
| --- | --- | --- |
| 39 nM (antagonist) | 50 mg/mL (≈ 32.7 mM) | CC(=O)Nc1ccc(C[C@H](NC(=O)[C@H](CO)NC(=O)[C@@H](CCC(N)=O)NC(=O)[C@@H](Cc2ccc(Cl)cc2)NC(=O)[C@@H](Cc2ccc3ccccc3c2)NC(C)=O)C(=O)N[C@H](Cc2ccc(NC(C)=O)cc2)C(=O)N[C@H](SC(C)C)C(=O)N[C@@H](CCCCNC(C)C)C(=O)N2CCC[C@H]2C(=O)N[C@H](C)C(N)=O)cc1 |
| 6.2 nM (antagonist) | 50 mg/mL (≈ 32.7 mM) | CC(=O)Nc1ccc(C[C@H](NC(=O)[C@H](CO)NC(=O)[C@@H](CCC(N)=O)NC(=O)[C@@H](Cc2ccc(Cl)cc2)NC(=O)[C@@H](Cc2ccc3ccccc3c2)NC(C)=O)C(=O)N[C@H](Cc2ccc(NC(C)=O)cc2)C(=O)N[C@@H](SC(C)C)C(=O)N[C@@H](CCCCNC(C)C)C(=O)N2CCC[C@H]2C(=O)N[C@H](C)C(N)=O)cc1 |
| 85 nM (antagonist) | 50 mg/mL (≈ 32.3 mM) | CC(=O)Nc1ccc(C[C@H](NC(=O)[C@H](CO)NC(=O)[C@@H](CCC(N)=O)NC(=O)[C@@H](Cc2ccc(Cl)cc2)NC(=O)[C@@H](Cc2ccc3ccccc3c2)NC(C)=O)C(=O)N[C@H](Cc2ccc(NC(C)=O)cc2)C(=O)N[C@@H](C(=O)N[C@@H](CCCCNC(C)C)C(=O)N2CCC[C@H]2C(=O)N[C@H](C)C(N)=O)[S+]([O-])C(C)C)cc1 (stereo partly drawn) |
